Assay results: ChEMBL document CHEMBL4831479, “Discovery of Novel Thiophene-arylamide Derivatives as DprE1 Inhibitors with Potent Antimycobacterial Activities” (J Med Chem, 2021)
≈ marks a conversion by molar mass, not a printed value.

Columns and labels:
Format in all cases: functional
Conditions in all cases: variant bovis BCG, 168 h, time 7 day
[1] = tested on: Mycobacterium tuberculosis; assay: Antibacterial activity against Mycobacterium bovis BCG transfected with pMV261:Mt-dprE1 assessed as bacterial growth inhibition incubated for 7 days by resazurin assay
Outline: (§1)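 M. bovis BCG Pasteur carrying pMV261 (constitutive expression) with Mt-dprE1, Mt-dprE2 or empty vector; MIC after 7 days' exposure to compound, viability read as endogenous reductase conversion of resazurin to resorufin. INH used as control.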

[2] = tested on: Mycobacterium tuberculosis; assay: Antibacterial activity against Mycobacterium bovis BCG transfected with pMV261:Mt-dprE2 assessed as bacterial growth inhibition incubated for 7 days by resazurin assay; outline: as §1
[3] = tested on: Mycobacterium tuberculosis; assay: Antibacterial activity against wild type Mycobacterium bovis BCG assessed as bacterial growth inhibition incubated for 7 days by resazurin assay; outline: as §1

Row | SMILES | MIC [1] [µg/mL] | MIC [2] [µg/mL] | MIC [3] [µg/mL]
1 | CCOC(=O)NC(=O)c1ccsc1NC(=O)c1nc2ccccc2s1 | 15.4 (≈ 40.9 µM) |  | 
2 | COC(=O)NC(=O)c1ccsc1NC(=O)c1ccc(C(=O)N2CCCCC2)c(F)c1 | > 1.98 | 0.25 (≈ 0.577 µM) | 
3 | O=C(Nc1sccc1C(=O)Nc1nccc(C(F)(F)F)n1)c1ccc(C(=O)N2CCCCC2)cc1 | 12.8 (≈ 25.4 µM) | 1.6 (≈ 3.18 µM) | 1.6 (≈ 3.18 µM)
4 | CCOC(=O)NC(=O)c1ccsc1NC(=O)c1ccc(C(=O)N2CCCCC2)c(F)c1 | > 0.51 |  | 0.064 (≈ 0.143 µM)
5 | COC(=O)NC(=O)c1ccsc1NC(=O)c1ccc(C(=O)N2CCCCC2)cc1 | 12.2 (≈ 29.3 µM) | 1.52 (≈ 3.66 µM) | 0.76 (≈ 1.83 µM)
6 | CCOC(=O)NC(=O)c1ccsc1NC(=O)c1ccc(C(=O)N2CCCCC2)cc1 | > 1.28 | 0.32 (≈ 0.745 µM) | 0.32 (≈ 0.745 µM)
7 | CCOC(=O)NC(=O)c1ccsc1NC(=O)c1ccc(C(=O)N2CCCCC2)s1 | 8.96 (≈ 20.6 µM) | 0.56 (≈ 1.29 µM) | 0.28 (≈ 0.643 µM)
